Source: ChEMBL document CHEMBL1649278, “Characterization of a new metallo-beta-lactamase gene, bla(NDM-1), and a novel erythromycin esterase gene carried on a unique genetic structure in Klebsiella pneumoniae sequence type 14 from India” (2009)
≈ marks a conversion by molar mass, not a printed value.

How the values were obtained:
Escherichia coli [1] = test: Antibacterial activity against Escherichia coli J53 by Etest method; format: functional
Klebsiella pneumoniae [2] = test: Antibacterial activity against Klebsiella pneumoniae 05-560 by Etest method; format: functional
Escherichia coli [3] = test: Antibacterial activity against Escherichia coli J53 harboring beta-lactamase NDM-1 by Etest method; format: functional
Summary of the method: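 Transconjugant of E. coli J53 recipient, mated with donor on blood agar without selection for 18 h. Selected on MacConkey agar with sodium azide (100 μg/ml) plus ceftazidime (8 μg/ml). Transfer confirmed by indole test and PCR for the MBL gene. Susceptibility read by Etest.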

Klebsiella pneumoniae [4] = test: Activity of Klebsiella pneumoniae 05-560 beta-lactamase IMP1 by spectrophotometry
Klebsiella pneumoniae [5] = test: Ratio of Kcat to Km for Klebsiella pneumoniae 05-560 beta-lactamase IMP1
Escherichia coli [6] = test: Antibacterial activity against Escherichia coli TOP10 by Etest method; format: functional
Escherichia coli [7] = test: Antibacterial activity against Escherichia coli NF-NDM-1 by Etest method; format: functional
Escherichia coli [8] = test: Antibacterial activity against Escherichia coli TOP10 harboring beta-lactamase NDM-1 by Etest method; format: functional
Summary of the method: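 Fragments from BamHI, EcoRI or HindIII digests of K. pneumoniae 05-506 DNA were cloned into vector pK18 and electroporated into E. coli TOP10. Transformants were selected on LB agar with X-gal (30 μg/ml), ceftazidime (6 μg/ml) and kanamycin (25 μg/ml). Susceptibility read by Etest.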

O=C(O)c1cn(C2CC2)c2cc(N3CCNCC3)c(F)cc2c1=O [CIPROFLOXACIN]
MIC (Escherichia coli [1]): 0.032 µg/mL (≈ 0.0966 µM)
MIC (Klebsiella pneumoniae [2]): > 256 µg/mL
MIC (Escherichia coli [3]): 0.047 µg/mL (≈ 0.142 µM)

CC1(C)S[C@@H]2[C@H](NC(=O)Cc3ccccc3)C(=O)N2[C@H]1C(=O)O
Km (Klebsiella pneumoniae [4]): 520 µM
kcat (Klebsiella pneumoniae [4]): 320 s⁻¹
kcat/Km (Klebsiella pneumoniae [5]): 620000 M⁻¹ s⁻¹

C[C@@H](O)[C@H]1C(=O)N2C(C(=O)O)=C(S[C@@H]3CN[C@H](C(=O)N(C)C)C3)[C@H](C)[C@H]12 [MEROPENEM]
MIC (Escherichia coli [1]): 0.064 µg/mL (≈ 0.167 µM)
MIC (Escherichia coli [6]): 0.064 µg/mL (≈ 0.167 µM)
MIC (Escherichia coli [7]): > 32 µg/mL
MIC (Klebsiella pneumoniae [2]): > 256 µg/mL
MIC (Escherichia coli [8]): 12 µg/mL (≈ 31.3 µM)
MIC (Escherichia coli [3]): > 32 µg/mL

CO/N=C(\C(=O)N[C@@H]1C(=O)N2C(C(=O)[O-])=C(C[N+]3(C)CCCC3)CS[C@H]12)c1csc(N)n1
MIC (Escherichia coli [7]): 24 µg/mL (≈ 49.9 µM)
MIC (Klebsiella pneumoniae [2]): > 256 µg/mL
Km (Klebsiella pneumoniae [4]): 11 µM
kcat (Klebsiella pneumoniae [4]): 7 s⁻¹
kcat/Km (Klebsiella pneumoniae [5]): 660000 M⁻¹ s⁻¹
MIC (Escherichia coli [8]): 8 µg/mL (≈ 16.6 µM)
MIC (Escherichia coli [3]): 24 µg/mL (≈ 49.9 µM)

C[C@@H](O)[C@H]1C(=O)N2C(C(=O)O)=C(S[C@@H]3CN[C@H](C(=O)Nc4cccc(C(=O)O)c4)C3)[C@H](C)[C@H]12
MIC (Escherichia coli [1]): 0.5 µg/mL (≈ 1.05 µM)
MIC (Escherichia coli [6]): 0.125 µg/mL (≈ 0.263 µM)
MIC (Escherichia coli [7]): > 32 µg/mL
MIC (Klebsiella pneumoniae [2]): > 256 µg/mL
MIC (Escherichia coli [8]): 24 µg/mL (≈ 50.5 µM)
MIC (Escherichia coli [3]): > 32 µg/mL

CCN1CCN(C(=O)N[C@@H](C(=O)N[C@@H]2C(=O)N3[C@@H]2SC(C)(C)[C@@H]3C(=O)O)c2ccccc2)C(=O)C1=O [PIPERACILLIN]
MIC (Escherichia coli [1]): 1 µg/mL (≈ 1.93 µM)
MIC (Escherichia coli [6]): 0.5 µg/mL (≈ 0.966 µM)
MIC (Escherichia coli [7]): > 256 µg/mL
MIC (Klebsiella pneumoniae [2]): > 256 µg/mL
MIC (Escherichia coli [3]): > 256 µg/mL

CC1(C)S[C@@H]2[C@H](NC(=O)[C@H](N)c3ccccc3)C(=O)N2[C@H]1C(=O)O [AMPICILLIN]
MIC (Escherichia coli [1]): 4 µg/mL (≈ 11.4 µM)
MIC (Escherichia coli [6]): 12 µg/mL (≈ 34.3 µM)
MIC (Escherichia coli [7]): > 256 µg/mL
MIC (Klebsiella pneumoniae [2]): > 256 µg/mL
Km (Klebsiella pneumoniae [4]): 200 µM
kcat (Klebsiella pneumoniae [4]): 950 s⁻¹
kcat/Km (Klebsiella pneumoniae [5]): 4.8e+06 M⁻¹ s⁻¹
MIC (Escherichia coli [8]): > 256 µg/mL
MIC (Escherichia coli [3]): > 256 µg/mL

CO/N=C(\C(=O)N[C@@H]1C(=O)N2C(C(=O)O)=C(COC(N)=O)CS[C@H]12)c1ccco1 [CEFUROXIME]
MIC (Escherichia coli [1]): 8 µg/mL (≈ 18.9 µM)
MIC (Escherichia coli [6]): 8 µg/mL (≈ 18.9 µM)
MIC (Escherichia coli [7]): > 256 µg/mL
MIC (Klebsiella pneumoniae [2]): > 256 µg/mL
MIC (Escherichia coli [8]): > 256 µg/mL
MIC (Escherichia coli [3]): > 256 µg/mL
